tolC growth inh: blocks growth of E. coli BW25113 tolC mutant; OD615; growth inhibition, % at 10 µM (by protocol); hit rate 2.2% among 65,000;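 active means growth inhibition at or above a cutoff equal to the mean over every tested compound plus 3 SD, cut at about 60% in these data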;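 further: growth measured after 20 h incubation at 37 °C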
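signal = optical density read at 615 nm | test system = E. coli ΔtolC::kan strain BW25113 | timing = 20 h compound exposure of bacteria at 37 °C | buffer or medium = LB medium plus 50 µg/mL kanamycin | compound dosing = 10 µM final, single dose | evaluation = % inhibition of E. coli growth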
Pyk2 oligo antag: blocks oligomerization of human Pyk2 in cells; z-score (the deposit names both 25 µM and 10 µM); Q14289; hit rate 0.83% among 99,000; AID 1347419; Q293 cells, Pyk2 FERM NanoBiT luminescence; stronger effect = lower value;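 active means Z-score of -3 or lower, scaled per plate to the spread of control and sample wells; inactive means z-score above -3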;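 further: negative z-score means lost luminescence so less FERM oligomerization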
Ecoli WT expand: blocks growth of wild type E. coli BW25113 | AID 710 | growth inhibition, % at 100 µM | hit rate 0.15% among 98,000 | OD600 absorbance;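 active means growth inhibition above about 50% at one test dose, limit read from the data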;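 further: growth measured after 20 h incubation at 37 °C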
Cav3 T inh: human Cav3.2 channel inhibition, primary screen; B-score at 10 µM; Cav3.2-expressing cells, Fluo-4 calcium fluorescence FDSS; stronger effect = lower value; hit rate 4% among 100,000; O95180; AID 449739;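 active means single-dose well whose peak fluorescence ratio is a statistical outlier from its plate by either plate-standardised score or position-corrected B-score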
PostGolgi ctrl: yeast control strain growth, post-Golgi counter-screen; efflux-deficient yeast background strain, growth absorbance A615, 16 h; inhibition, % at 10 µM; hit rate 5% among 98,000
PostGolgi yeast: growth inhibition of a yeast mutant, post-Golgi transport screen. post-Golgi transport phenotypic cell assay. inhibition, % at 10 µM. hit rate 0.9% among 98,000;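 further: yeast cells grown in 1536-well plates; yeast grown about 18 h at 30C before absorbance read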
A number is an active result; – = inactive; · = no result given. This is a sample that favours compounds with a hit; in the whole collection about 8.7% have one here. Unless noted, no stated cut-off is given here; in the data, active means inhibition above about 30%; inactive means the rest.

SMILES	tolC growth inh	Pyk2 oligo antag	Ecoli WT expand	Cav3 T inh	PostGolgi ctrl	PostGolgi yeast
COc1ccc(NC(=O)CN2CCN(C3c4ccccc4-c4ccccc43)CC2)cc1	·	–	–	–	–	–
O=C1CC(c2cccc(Cl)c2)c2cc3c(cc2N1)CCC3 (stereo not drawn)	·	–	–	–	89	–
CCc1nnc(NC(=O)CSc2nnc(COc3ccccc3)n2-c2ccc(C)cc2)s1	–	–	–	–	–	–
CC(C)CNc1nc(Oc2ccc(=O)n(C)n2)nc(N2CCOCC2)n1	–	–	–	·	–	32.3
Cc1ccc(-c2noc(CSc3nnc(Cc4ccccc4)n3-c3cccc(C)c3)n2)cc1	·	–	–	–	–	–
Cc1ccc(-c2nc(CSCC(=O)NCCN3CCN(Cc4ccccc4)CC3)c(C)o2)cc1	–	–	–	–	37.8	–
COc1ccc(-c2nnn(CCc3nn[nH]n3)n2)cc1	·	–	·	–	·	·
CC(C)N(Cc1nc(-c2ccccc2)no1)C(=O)CN(C)S(=O)(=O)c1ccc(Br)cc1	·	–	–	–	62	–
CCOC(=O)c1ccc(Nc2nc(-c3cccnc3)nc3ccccc23)cc1	·	-3.5	–	–	–	–
CCCOc1ccc(NC(=O)CC2C(=O)N(C)C(=S)N2Cc2cccs2)cc1 (stereo not drawn)	·	–	·	-3.9	·	·
O=C(CCCc1nc(-c2ccc(Cl)cc2)no1)Nc1cccnc1	–	–	–	–	88	54
CCOC(=O)c1c(N)sc2c(OC)c(Br)ccc12	100	–	–	–	44	–
CCOC(=O)c1c(N)sc(-c2ccccc2)c1C	·	–	·	–	·	·
COc1ccc(N(C(=O)c2ccc(F)cc2)C2=CC3CCC(C2)N3C)cc1 (stereo not drawn)	·	–	–	–	–	–
Cc1ccc(-c2noc(CSc3nnnn3C3CCCCC3)n2)cc1	72.6	·	–	-4.57	39.6	–
CC(=O)NC(c1cccc([N+](=O)[O-])c1)c1c(OC(C)=O)ccc2ccccc12 (stereo not drawn)	·	–	·	–	·	·
O=C(NC1(C(F)(F)F)NC(=O)N(C2CCCCC2)C1=O)c1cccs1 (stereo not drawn)	–	–	–	–	–	–
CCOc1nc(Nc2ccc(OC)c(Cl)c2)nc(OCC)n1	·	–	–	–	36	–
CC(=O)Nc1cccc(NC(=O)c2cc3ccccc3o2)c1	–	–	–	–	–	–
COc1ccc(-n2c(Cc3cccn3C)nnc2SCC(=O)Nc2cccc(OC)c2)cc1	–	·	–	-4.2	–	–
Cc1cc(C)nc(NC(=O)CSc2nc3ccccc3s2)n1	·	–	–	–	–	–
COc1ccc(N(CC(=O)N2CC=C(c3ccccc3)CC2)S(=O)(=O)c2c(C)noc2C)cc1	–	·	–	–	–	–
Nc1cc(=O)[nH]c(SCC(=O)Nc2cc(Cl)cc(Cl)c2)n1	·	–	–	–	–	–
COc1ccc2nc3oc(C(=O)N4CCN(c5cccc(C(F)(F)F)c5)CC4)cc3cc2c1	–	–	–	–	–	–
CCOC(=O)c1cc2sccc2n1CC(=O)N1CCc2ccccc21	–	-3.5	–	–	–	–
SMILES	tolC growth inh	Pyk2 oligo antag	Ecoli WT expand	Cav3 T inh	PostGolgi ctrl	PostGolgi yeast
Cc1csc(SCC(=O)Nc2ccc(Cl)cn2)n1	–	–	–	-5.1	–	–
O=C(NCCc1c[nH]c2ccccc12)C(=O)NCC1OCCN1S(=O)(=O)c1ccc(Cl)cc1 (stereo not drawn)	·	·	·	-7.1	·	·
N/C(=N\OC(=O)CCC1CCCCC1)c1cccnc1	·	–	–	–	33	–
COCCn1c(C)cc(C(=O)CSc2ccc3ccccc3n2)c1C	·	–	–	–	31.4	–
C=C1CCN([C@@H](C)C(=O)NCCCCCC)S(=O)(=O)c2ccccc21	·	·	·	–	·	·
CC(C)(C)n1nnnc1C(c1cccnc1)N1CCN(c2ccccc2)CC1 (stereo not drawn)	·	–	–	–	76	92
CCOC(=O)C1=C(C)C(c2ccccc2)NC(=S)N1 (stereo not drawn)	·	–	–	–	–	–
O=C1CC(c2ccc(F)cc2)CC(O)=C1C=NCCN1CCN(C(=O)Nc2ccccc2)CC1 (stereo not drawn)	–	–	–	-4.19	–	–
O=C(Nc1cccc(C(=O)N2CCOCC2)c1)c1cccnc1	–	–	–	–	–	–
CC(=O)OCc1nc2ccccc2s1	·	–	–	–	–	–
Cc1ccc2c(C)c(C(=O)N(Cc3cccs3)C3CCS(=O)(=O)C3)oc2c1 (stereo not drawn)	·	–	–	–	–	–
CCOC(=O)c1ccc(NC(=O)CN(c2ccc(C)cc2)S(=O)(=O)c2c(C)n[nH]c2C)cc1	–	-3.38	–	·	–	–
COc1ccc(C2=NOC3(CC(=O)N(c4ccc5ccccc5c4)C3=O)C2)c(OC)c1 (stereo not drawn)	·	–	–	–	–	–
COc1cc(C(=O)NCc2cn3ccsc3n2)cc(OC)c1OC	–	–	·	·	·	·
CCn1cc(C(=O)N2CCn3c(nc4ccccc43)C2)c(=O)c2ccc(C)nc21	–	·	–	·	–	–
COc1ccc(S(=O)(=O)Nc2ccc(S(=O)(=O)N3CCCCC3)cc2)cc1C	·	-3.3	–	–	–	–
CC1Cc2ccccc2N1C(=O)c1cc2sccc2n1Cc1ccc(F)cc1 (stereo not drawn)	·	–	·	-5.6	·	·
Cc1ccc(N/C(SCc2ccccc2C)=C(/C#N)C(=O)NCc2ccco2)cc1C	·	–	–	-5.3	–	–
Cc1cc2c(c(N)n1)c(=O)oc1ccccc12	–	–	–	–	–	–
COc1ccc(OCC(=O)N2CCN(c3cccc(Cl)c3)CC2)cc1	·	–	–	-4.5	–	–
CC1CCN(Cc2cnc(Cl)s2)CC1	·	–	–	·	–	–
CCc1cc(C(=O)Cc2ccc(F)cc2)c(O)cc1O	91	·	·	·	·	·
CC1CCCC(NS(=O)(=O)c2ccc3c(c2)OCCO3)C1C (stereo not drawn)	–	–	–	–	55.4	–
Cc1ccc(S(=O)(=O)c2cc3c(=O)n4ccccc4nc3n(C)c2=N)cc1	–	–	–	·	32	–
O=C(Cc1ccc(Nc2nc3ccc(Br)cc3[nH]2)cc1)NCCc1cccs1	·	·	–	-3.2	–	–
SMILES	tolC growth inh	Pyk2 oligo antag	Ecoli WT expand	Cav3 T inh	PostGolgi ctrl	PostGolgi yeast
COc1ccccc1C(c1nnnn1C(C)(C)C)N1CCN(Cc2ccncc2)CC1 (stereo not drawn)	–	–	–	·	–	–
COc1ccc(CCNC(=O)CN2CCC(C)CC2)cc1OC	·	–	–	–	–	–
CCn1c(C(=O)NCCCc2ccccc2)cc2sccc21	81	·	·	·	·	·
CCN=C(NCC)SC1CC(=O)N(c2cccc(OCC)c2)C1=O (stereo not drawn)	–	–	–	–	–	–
CCCCc1ccc(NC(=O)C2CCCO2)cc1 (stereo not drawn)	–	–	–	–	–	–
CCOC(=O)C1=NN(C(=O)c2ccc(C)cc2)C(O)(c2ccc(Cl)cc2)C1 (stereo not drawn)	·	–	–	-6.26	–	–
Nc1nc(NCc2ccccc2)nc(Nc2cccc(F)c2)c1[N+](=O)[O-]	·	–	–	–	–	–
